Source: ChEMBL document CHEMBL4828761, “Development and crystallography-aided SAR studies of multifunctional BuChE inhibitors and 5-HT6R antagonists with β-amyloid anti-aggregation properties” (Eur J Med Chem, 2021)

Target: 5-hydroxytryptamine receptor 6 (Homo sapiens, UniProt P50406)
Experiment: Displacement of [3H]LSD from human 5HT6 receptor expressed in CHO-K1 membrane incubated for 60 mins by solid scintillation counting analysis
Type: cell membranes
Conditions: not given

5-hydroxytryptamine receptor 6, sequence (P50406 whole entry): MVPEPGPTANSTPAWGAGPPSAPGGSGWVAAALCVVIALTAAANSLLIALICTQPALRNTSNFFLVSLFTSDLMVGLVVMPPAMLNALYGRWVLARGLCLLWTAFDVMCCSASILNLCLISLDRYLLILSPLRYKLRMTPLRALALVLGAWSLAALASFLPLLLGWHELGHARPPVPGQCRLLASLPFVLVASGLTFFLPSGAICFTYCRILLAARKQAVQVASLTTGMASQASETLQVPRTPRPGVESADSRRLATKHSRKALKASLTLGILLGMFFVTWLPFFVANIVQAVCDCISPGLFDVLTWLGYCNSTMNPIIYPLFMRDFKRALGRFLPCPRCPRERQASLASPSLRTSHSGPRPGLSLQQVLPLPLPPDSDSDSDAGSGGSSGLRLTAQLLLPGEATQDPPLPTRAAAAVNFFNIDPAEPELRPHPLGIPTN

| SMILES | Ki [nM] |
| --- | --- |
| Cc1cccc(CNCCOc2cccc3c2ccn3Cc2ccccc2)c1 | 293 |
| CC(=O)Nc1ccc(CNCCOc2cccc3c2ccn3S(=O)(=O)c2ccccc2)cc1 | 0.3 |
| Cc1cccc(CNCCOc2cccc3c2CC(=O)N3Cc2ccccc2)c1 | 53 |
| Cc1ccc(CNCCOc2cccc3c2ccn3S(=O)(=O)c2ccccc2)o1 | 3 |
| CC(C)(C)OC(=O)N1CCCC(CNCCOc2cccc3c2CC(=O)N3Cc2ccccc2)C1 (centres undefined) | 146 |
| Cc1cccc(CNCCOc2cccc3c2CCN3Cc2ccccc2)c1 | 1470 |
| CNCCOc1cccc2c1ccn2S(=O)(=O)c1ccccc1 | 1.6 |
| O=S(=O)(c1ccccc1)n1ccc2c(OCCNCC3CC3)cccc21 | 2.7 |
| CC(=O)Oc1ccc(CNCCOc2cccc3c2CCN3S(=O)(=O)c2ccccc2)cc1 | 70 |
| O=C1Cc2c(OCCNCc3ccccc3)cccc2N1Cc1ccccc1 | 55 |
| COC(=O)c1ccc(CNCCOc2cccc3c2ccn3S(=O)(=O)c2ccccc2)cc1 | 13 |
| O=S(=O)(c1ccccc1)n1ccc2c(OCCNCc3cccc(C(F)(F)F)c3)cccc21 | 4 |

Target: Cholinesterase (Equus caballus, UniProt P81908)
Sequence (P81908 whole entry): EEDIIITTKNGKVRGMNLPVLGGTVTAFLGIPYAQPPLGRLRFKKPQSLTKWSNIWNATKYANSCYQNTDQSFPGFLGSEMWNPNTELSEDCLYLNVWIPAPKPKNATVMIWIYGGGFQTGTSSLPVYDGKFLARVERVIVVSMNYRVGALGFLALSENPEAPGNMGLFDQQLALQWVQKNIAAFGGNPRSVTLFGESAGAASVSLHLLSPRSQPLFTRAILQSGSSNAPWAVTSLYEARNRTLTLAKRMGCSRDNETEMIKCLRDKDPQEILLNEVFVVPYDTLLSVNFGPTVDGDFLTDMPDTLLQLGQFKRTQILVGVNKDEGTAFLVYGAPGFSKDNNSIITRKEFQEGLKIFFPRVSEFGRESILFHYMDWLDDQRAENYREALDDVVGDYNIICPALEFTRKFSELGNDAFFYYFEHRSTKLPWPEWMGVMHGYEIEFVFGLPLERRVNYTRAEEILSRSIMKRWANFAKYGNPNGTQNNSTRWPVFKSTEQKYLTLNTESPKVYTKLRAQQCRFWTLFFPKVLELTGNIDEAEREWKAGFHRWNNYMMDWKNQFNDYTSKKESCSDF
Experiment: Inhibition of equine serum BuChE using BTC as substrate preincubated with enzyme for 5 mins followed by substrate addition for 5 mins by Ellman's method
Type: cell-free
Conditions: not given

| SMILES | IC50 [nM] |
| --- | --- |
| Cc1cccc(CNCCOc2cccc3c2ccn3S(=O)(=O)c2ccccc2)c1 | 401 |
| CC(=O)Oc1cccc(CNCCOc2cccc3c2ccn3S(=O)(=O)c2ccccc2)c1 | 474 |
| O=S(=O)(c1ccccc1)n1ccc2c(OCCNCc3cc(Cl)cc(Cl)c3)cccc21 | 414 |
| O=S(=O)(c1ccccc1)n1ccc2c(OCCNCc3ccccc3Cl)cccc21 | 881 |
| O=S(=O)(c1ccccc1)n1ccc2c(OCCNCC3CCCC3)cccc21 | 269 |
| CC(=O)Oc1ccc(CNCCOc2cccc3c2ccn3S(=O)(=O)c2ccccc2)cc1 | 228 |
| CC(C)(C)OC(=O)N1CCCC(CNCCOc2cccc3c2ccn3S(=O)(=O)c2cccc3ccccc23)C1 (centres undefined) | 5.8 |
| O=S(=O)(c1ccccc1)n1ccc2c(OCCNCc3ccccc3)cccc21 | 473 |
| O=S(=O)(c1cccc2ccccc12)n1ccc2c(OCCNCc3ccccc3)cccc21 | 401 |
| Cc1cccc(CNCCOc2cccc3c2ccn3Cc2ccccc2)c1 | 958 |
| CC(=O)Nc1ccc(CNCCOc2cccc3c2ccn3S(=O)(=O)c2ccccc2)cc1 | 3800 |
| Cc1cccc(CNCCOc2cccc3c2CC(=O)N3Cc2ccccc2)c1 | 1850 |
| Cc1ccc(CNCCOc2cccc3c2ccn3S(=O)(=O)c2ccccc2)o1 | 3000 |
| CC(C)(C)OC(=O)N1CCCC(CNCCOc2cccc3c2CC(=O)N3Cc2ccccc2)C1 (centres undefined) | 1080 |
| Cc1cccc(CNCCOc2cccc3c2CCN3Cc2ccccc2)c1 | 1260 |
| CC(C)(C)OC(=O)N1CCCC(CNCCOc2cccc3c2ccn3S(=O)(=O)c2ccccc2)C1 (centres undefined) | 125 |
| O=S(=O)(c1ccccc1)N1CCc2c(OCCNCc3ccccc3)cccc21 | 1320 |
| O=S(=O)(c1ccccc1)n1ccc2c(OCCNCC3CC3)cccc21 | 2220 |
| CC(=O)Oc1ccc(CNCCOc2cccc3c2CCN3S(=O)(=O)c2ccccc2)cc1 | 660 |
| O=C1Cc2c(OCCNCc3ccccc3)cccc2N1Cc1ccccc1 | 4430 |
| COC(=O)c1ccc(CNCCOc2cccc3c2ccn3S(=O)(=O)c2ccccc2)cc1 | 14300 |
| O=S(=O)(c1ccccc1)n1ccc2c(OCCNCc3cccc(C(F)(F)F)c3)cccc21 | 2200 |
| CC(C)(C)OC(=O)N1CCCC(CNCCOc2cccc3c2CCN3S(=O)(=O)c2ccccc2)C1 (centres undefined) | 201 |

Target: T1, Cholinesterase (Homo sapiens, UniProt P06276)
T1 sequence (P06276 whole entry): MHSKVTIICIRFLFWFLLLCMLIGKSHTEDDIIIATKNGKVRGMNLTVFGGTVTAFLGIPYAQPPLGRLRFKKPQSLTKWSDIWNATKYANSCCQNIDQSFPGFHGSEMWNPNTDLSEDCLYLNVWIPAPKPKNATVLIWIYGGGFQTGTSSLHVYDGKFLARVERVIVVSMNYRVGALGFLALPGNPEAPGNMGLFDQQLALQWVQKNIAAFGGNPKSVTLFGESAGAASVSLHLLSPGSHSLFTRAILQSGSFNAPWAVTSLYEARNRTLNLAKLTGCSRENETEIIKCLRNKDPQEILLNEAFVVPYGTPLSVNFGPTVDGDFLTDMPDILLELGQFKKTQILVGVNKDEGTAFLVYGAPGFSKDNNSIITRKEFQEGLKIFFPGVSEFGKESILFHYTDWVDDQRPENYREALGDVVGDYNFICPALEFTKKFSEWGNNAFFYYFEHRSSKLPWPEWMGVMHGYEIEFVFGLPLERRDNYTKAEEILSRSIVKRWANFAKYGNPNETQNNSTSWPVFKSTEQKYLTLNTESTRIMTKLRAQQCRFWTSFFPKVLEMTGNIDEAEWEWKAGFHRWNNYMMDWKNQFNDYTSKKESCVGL
Experiment: Inhibition of BuChE in human plasma using BTC as substrate preincubated with enzyme for 5 mins followed by substrate addition for 5 mins by Ellman's method
Type: cell-free
Conditions: not given
Outline: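 Human plasma BuChE at 0.384 U/mL final, with DTNB in 0.1 M phosphate pH 8.0. […] BTC solution (0.00375 M) added; A412 after 5 min. Run in triplicate; IC50 from nonlinear regression of residual activity versus concentration.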

| SMILES | IC50 [nM] |
| --- | --- |
| Cc1cccc(CNCCOc2cccc3c2ccn3S(=O)(=O)c2ccccc2)c1 | 2820 |
| CC(=O)Oc1cccc(CNCCOc2cccc3c2ccn3S(=O)(=O)c2ccccc2)c1 | 5620 |
| O=S(=O)(c1ccccc1)n1ccc2c(OCCNCc3ccccc3Cl)cccc21 | 10500 |
| O=S(=O)(c1ccccc1)n1ccc2c(OCCNCC3CCCC3)cccc21 | 1360 |
| CC(=O)Oc1ccc(CNCCOc2cccc3c2ccn3S(=O)(=O)c2ccccc2)cc1 | 1920 |
| O=S(=O)(c1ccccc1)n1ccc2c(OCCNCc3ccccc3)cccc21 | 1610 |
| CC(C)(C)OC(=O)N1CCCC(CNCCOc2cccc3c2ccn3S(=O)(=O)c2ccccc2)C1 (centres undefined) | 206 |
| CC(C)(C)OC(=O)N1CCCC(CNCCOc2cccc3c2CCN3S(=O)(=O)c2ccccc2)C1 (centres undefined) | 1360 |

Target: Amyloid-beta precursor protein (Homo sapiens) (UniProt P05067)
Sequence (P05067 whole entry): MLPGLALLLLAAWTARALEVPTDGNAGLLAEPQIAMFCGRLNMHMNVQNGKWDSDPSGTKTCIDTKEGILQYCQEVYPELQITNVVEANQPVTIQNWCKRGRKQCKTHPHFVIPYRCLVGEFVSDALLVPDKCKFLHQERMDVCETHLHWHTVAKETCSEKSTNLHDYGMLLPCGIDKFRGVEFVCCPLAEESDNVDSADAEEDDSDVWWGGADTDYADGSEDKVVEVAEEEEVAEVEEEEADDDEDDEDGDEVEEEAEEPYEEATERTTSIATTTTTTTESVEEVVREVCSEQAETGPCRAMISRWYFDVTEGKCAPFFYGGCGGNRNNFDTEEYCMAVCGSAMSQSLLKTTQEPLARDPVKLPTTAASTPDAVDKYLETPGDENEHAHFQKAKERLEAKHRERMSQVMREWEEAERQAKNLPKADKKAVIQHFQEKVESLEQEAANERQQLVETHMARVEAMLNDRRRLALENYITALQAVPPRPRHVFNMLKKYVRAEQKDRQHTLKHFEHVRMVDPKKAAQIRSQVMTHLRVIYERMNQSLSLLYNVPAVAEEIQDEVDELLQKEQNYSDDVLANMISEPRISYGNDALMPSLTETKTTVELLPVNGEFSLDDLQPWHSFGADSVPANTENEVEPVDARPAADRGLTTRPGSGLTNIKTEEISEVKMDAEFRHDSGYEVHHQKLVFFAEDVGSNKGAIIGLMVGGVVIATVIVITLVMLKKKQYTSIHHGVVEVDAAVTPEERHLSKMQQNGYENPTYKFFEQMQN
Experiment: Inhibition of amyloid beta (1 to 42) (unknown origin) self aggregation at 10 uM incubated for 24 to 48 hrs by Thioflavin-T based fluorometric assay
Conditions: time lower […], time upper 48.0 hrs

| SMILES | inhibition [%] |
| --- | --- |
| CC(=O)Nc1ccc(CNCCOc2cccc3c2ccn3S(=O)(=O)c2ccccc2)cc1 | < 20 |
| Cc1cccc(CNCCOc2cccc3c2CC(=O)N3Cc2ccccc2)c1 | 58.5 |
| Cc1ccc(CNCCOc2cccc3c2ccn3S(=O)(=O)c2ccccc2)o1 | < 20 |
| CC(C)(C)OC(=O)N1CCCC(CNCCOc2cccc3c2CC(=O)N3Cc2ccccc2)C1 (centres undefined) | 65.2 |
| Cc1cccc(CNCCOc2cccc3c2CCN3Cc2ccccc2)c1 | 72.6 |
| CNCCOc1cccc2c1ccn2S(=O)(=O)c1ccccc1 | < 20 |
| O=S(=O)(c1ccccc1)n1ccc2c(OCCNCC3CC3)cccc21 | < 20 |
| CC(=O)Oc1ccc(CNCCOc2cccc3c2CCN3S(=O)(=O)c2ccccc2)cc1 | < 20 |
| O=C1Cc2c(OCCNCc3ccccc3)cccc2N1Cc1ccccc1 | 42.4 |
| COC(=O)c1ccc(CNCCOc2cccc3c2ccn3S(=O)(=O)c2ccccc2)cc1 | < 20 |
| O=S(=O)(c1ccccc1)n1ccc2c(OCCNCc3cccc(C(F)(F)F)c3)cccc21 | < 20 |

Test system: not listed separately
Experiment: Metabolic stability in mouse liver microsomes assessed as parent compound remaining at 50 microM preincubated for 5 mins followed by incubation with NADPH regenerating system for 120 mins by UPLC-MS analysis
Type: ADME, Microsome
Conditions: time 125 min, read-out: Stability
Outline: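 Mouse liver microsomes 1 mg/mL in 0.1 M Tris-HCl pH 7.4 with 50 μM compound, preincubated 5 min at 37 °C, then started with NADPH regeneration system; stopped after 120 min at 37 °C with cold methanol, centrifuged, supernatant analysed by UPLC-MS for remaining parent and metabolites. Verapamil served as reference.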

| SMILES | remaining at 2 h, 50 µM [%] |
| --- | --- |
| O=S(=O)(c1ccccc1)n1ccc2c(OCCNCc3ccccc3)cccc21 | 57 |
| CC(C)(C)OC(=O)N1CCCC(CNCCOc2cccc3c2ccn3S(=O)(=O)c2ccccc2)C1 (centres undefined) | 0 |

Test system: not listed separately
Experiment: Cytotoxicity against human HepG2 cells assessed as non-toxic concentration incubated for 72 hrs by MTS assay
Type: cell-based
Conditions: read-out: MNCC
Outline: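 HepG2 cells grown in MEM with 2 mM glutamine, 1% NEAA, 10% FBS at 37 °C, 5% CO2. Compounds tested in quadruplicate at 0.1, 1, 10 and 100 μM for 72 h; viability read by MTS (CellTiter 96 AQueous) assay. Doxorubicin 1 μM and CCCP 10 μM served as positive controls.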

| SMILES | MNTC at 72 h [µM] |
| --- | --- |
| O=S(=O)(c1ccccc1)n1ccc2c(OCCNCc3ccccc3)cccc21 | ≤ 10 |
| CC(C)(C)OC(=O)N1CCCC(CNCCOc2cccc3c2ccn3S(=O)(=O)c2ccccc2)C1 (centres undefined) | ≤ 1 |

Target: T1, Cholinesterase
Experiment: Inhibition of BuChE in human plasma using BTC as substrate at 10 uM preincubated with enzyme for 5 mins followed by substrate addition for 5 mins by Ellman's method relative to control
Type: cell-free
Conditions: time 10.0 min
Outline: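 Human plasma BuChE at 0.384 U/mL final, with DTNB in 0.1 M phosphate buffer pH 8.0. Compound at 10 µM screened, preincubated 5 min at 36 °C.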

| SMILES | inhibition [%] |
| --- | --- |
| CSc1ccc2c(c1)C(N1CCN(C)CC1)Cc1ccccc1S2 (centres undefined) | < 50 |
| COc1ccc(NS(=O)(=O)c2ccc(I)cc2)cc1N1CCN(C)CC1 | < 50 |
| Cc1cccc(CNCCOc2cccc3c2ccn3Cc2ccccc2)c1 | < 50 |
| CC(=O)Nc1ccc(CNCCOc2cccc3c2ccn3S(=O)(=O)c2ccccc2)cc1 | < 50 |
| Cc1cccc(CNCCOc2cccc3c2CC(=O)N3Cc2ccccc2)c1 | < 50 |
| Cc1ccc(CNCCOc2cccc3c2ccn3S(=O)(=O)c2ccccc2)o1 | < 50 |
| CC(C)(C)OC(=O)N1CCCC(CNCCOc2cccc3c2CC(=O)N3Cc2ccccc2)C1 (centres undefined) | < 50 |
| Cc1cccc(CNCCOc2cccc3c2CCN3Cc2ccccc2)c1 | < 50 |
| CNCCOc1cccc2c1ccn2S(=O)(=O)c1ccccc1 | < 50 |
| O=S(=O)(c1ccccc1)n1ccc2c(OCCNCC3CC3)cccc21 | < 50 |
| CC(=O)Oc1ccc(CNCCOc2cccc3c2CCN3S(=O)(=O)c2ccccc2)cc1 | < 50 |
| O=C1Cc2c(OCCNCc3ccccc3)cccc2N1Cc1ccccc1 | < 50 |
| COC(=O)c1ccc(CNCCOc2cccc3c2ccn3S(=O)(=O)c2ccccc2)cc1 | < 50 |
| O=S(=O)(c1ccccc1)n1ccc2c(OCCNCc3cccc(C(F)(F)F)c3)cccc21 | < 50 |

Target: Acetylcholinesterase (Electrophorus electricus, UniProt O42275)
Sequence (O42275 whole entry): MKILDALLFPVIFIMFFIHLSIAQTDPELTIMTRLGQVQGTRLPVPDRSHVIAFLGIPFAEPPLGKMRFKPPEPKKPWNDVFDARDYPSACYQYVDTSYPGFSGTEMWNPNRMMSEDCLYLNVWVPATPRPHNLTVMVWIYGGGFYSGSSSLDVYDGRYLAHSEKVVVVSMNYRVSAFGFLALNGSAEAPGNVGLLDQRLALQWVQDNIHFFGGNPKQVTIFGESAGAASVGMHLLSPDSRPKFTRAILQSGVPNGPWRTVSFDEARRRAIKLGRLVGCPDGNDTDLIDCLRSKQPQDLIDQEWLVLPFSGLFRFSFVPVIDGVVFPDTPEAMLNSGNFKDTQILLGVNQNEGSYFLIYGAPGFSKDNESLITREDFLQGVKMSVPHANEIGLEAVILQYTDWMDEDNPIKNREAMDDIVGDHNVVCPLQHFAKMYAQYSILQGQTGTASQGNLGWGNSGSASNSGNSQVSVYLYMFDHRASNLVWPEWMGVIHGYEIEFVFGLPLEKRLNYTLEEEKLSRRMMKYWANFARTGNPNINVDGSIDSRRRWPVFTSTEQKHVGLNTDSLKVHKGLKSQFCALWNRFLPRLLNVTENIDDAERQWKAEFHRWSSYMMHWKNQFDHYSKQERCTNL
Experiment: Inhibition of electric eel AchE using ATC as substrate preincubated with enzyme for 5 mins followed by substrate addition for 5 mins by Ellman's method
Conditions: not given
Outline: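 Electric eel AChE at 0.384 U/mL final, with DTNB in 0.1 M phosphate pH 8.0. […] ATC solution (0.00375 M) added; A412 after 5 min. Run in triplicate; IC50 by nonlinear regression of residual activity versus concentration.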

| SMILES | IC50 [nM] |
| --- | --- |
| Cc1cccc(CNCCOc2cccc3c2CC(=O)N3Cc2ccccc2)c1 | 1280 |
| O=C1Cc2c(OCCNCc3ccccc3)cccc2N1Cc1ccccc1 | 1710 |
